An excerpt weighted towards active compounds, which were near 1.9% of everything screened.
SKN-1 inh – blocks SKN-1 activity in C. elegans; C. elegans VP596 Pgst-4::GFP/RFP ratio, acrylamide-induced, 24 h; inhibition, % at 21.8 µM; actives 0.49% (n = 360,000);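 active = interference check ratio from 0.5 to 1.5 plus GFP to RFP signal ratio inhibition reaching or exceeding a fixed threshold, cut at about 30% in these data, passing the limit was not always enough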
PG9 Ab binder – binds the HIV-1 gp120 antibody PG9. AID 624416. TR-FRET gp120-PG9 antibody binding. actives 0.43% (n = 360,000). inhibition, % at 6.7 µM; in the data active = inhibition above about 8.5%
NR2E3 ag-1 – agonists of human NR2E3 nuclear receptor; Q9Y5X4; CHO-S Gal4-NCOR/VP16-NR2E3 two-hybrid, luciferase; inhibition of corepressor binding, % at 3.98 µM; actives 0.35% (n = 360,000); AID 602229;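 active = inhibition above the mean of all tested compounds plus 3 SD, cut at about 70% in these data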;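 also: 0% = DMSO with NR2E3 transfected cells and 100% = cells lacking NR2E3 construct; higher means lower luciferase signal from less NR2E3 corepressor binding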
MT1-MMP act inh – blocks activation of human MT1-MMP; HT1080 RFP-PRO-GFP cells, GFP/RFP ratio fluorescence, overnight; percent of plate control window, DMSO zero; GFP/RFP ratio change, % at 20 µM; actives 0.061% (n = 360,000); AID 651647; P50281;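 active = GFP/RFP ratio change of at least 30% with cell ATP level not reduced by more than half and red fluorescence within 50% of control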
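Material: RFP-PRO-GFP reporter HT1080 cells. Dosing: single-point 20 µM compound, 1% DMSO. Controls: DMSO and RFP-L50D-GFP cell wells. Timing: cells overnight before dosing, compound overnight, 37 °C, 5% CO2. Measure: GFP/RFP fluorescence ratio.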
NR1D1 modulator – Rev-erb alpha (human) modulation | Rev-erbα–FITC-DNA binding, fluorescence polarization, 90 min | AID 1259318 | P20393 | activity, % at 10 µM | actives 0.79% (n = 370,000);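 active = activity above about 14%, limit read from the data; passing the limit was not always enough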;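 also: 0% = DMSO wells with 35 nM protein and 100% = DMSO wells with 750 nM protein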
Target sequence (P20393 whole entry, looked up): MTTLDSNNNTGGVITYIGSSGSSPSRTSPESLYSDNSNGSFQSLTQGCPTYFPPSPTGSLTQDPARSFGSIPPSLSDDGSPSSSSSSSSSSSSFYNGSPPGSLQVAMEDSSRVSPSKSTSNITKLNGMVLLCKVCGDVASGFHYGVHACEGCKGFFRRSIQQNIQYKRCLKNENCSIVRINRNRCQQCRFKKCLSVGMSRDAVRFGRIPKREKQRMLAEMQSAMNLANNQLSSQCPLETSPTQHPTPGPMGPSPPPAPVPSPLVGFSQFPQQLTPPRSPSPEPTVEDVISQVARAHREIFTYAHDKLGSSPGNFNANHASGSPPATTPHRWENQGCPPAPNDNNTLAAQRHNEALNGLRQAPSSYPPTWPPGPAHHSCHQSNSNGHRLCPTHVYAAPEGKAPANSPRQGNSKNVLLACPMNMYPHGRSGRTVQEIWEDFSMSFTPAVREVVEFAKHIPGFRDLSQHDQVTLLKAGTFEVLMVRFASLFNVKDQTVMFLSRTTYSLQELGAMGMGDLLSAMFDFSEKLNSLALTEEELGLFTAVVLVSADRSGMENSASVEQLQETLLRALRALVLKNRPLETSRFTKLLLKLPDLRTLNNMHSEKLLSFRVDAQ
NR2E3 ag-2 – agonists of human nuclear receptor NR2E3; Q9Y5X4; actives 0.12% (n = 320,000); AID 2300; GST-NR2E3/biotin-RetCOR TR-FRET, 1536-well; inhibition of corepressor binding, % at 4.78 µM;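 active = percent inhibition above the cutoff of mean plus 3 SD of all tested compounds, set per screening campaign, cut at about 20% in these data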;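 also: 0% = DMSO wells and 100% = biotin wells as full block of FRET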
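Format: 1536-well format; test system: GST-NR2E3 and biotin-RetCOR proteins; read-out basis: percent inhibition of TR-FRET ratio; timing: 5 h incubation at 4 °C; detection: time-resolved FRET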
NR1D1 mod conf – confirmation of modulators of human Rev-erb alpha DNA binding; activation, % at 25 µM; actives 61% (n = 3,000); shares compounds with NR1D1 modulator; Rev-erb alpha FITC-DNA binding, fluorescence polarization, 90 min; AID 1259319;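 active = activation at or above a set limit, or at least 3 SD above the negative control mean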;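 also: 0% = 35 nM protein with DMSO and 100% = 750 nM protein high control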
RORg DNA counter – RORgamma DNA-binding activity, dose-response counter-screen; shares compounds with NR1D1 modulator; purified RORgamma protein-FITC-DNA binding, fluorescence polarization; IC50, µM; actives 8% (n = 910);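 active = Compounds whose fitted half-maximal concentration for disrupting protein-DNA binding is below 10 micromolar; the record names Rev-erb in its text, so the target is in doubt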
* marks the source's active call; other numbers are inactive results; nt = no result shown.

SMILES | SKN-1 inh | PG9 Ab binder | NR2E3 ag-1 | MT1-MMP act inh | NR1D1 modulator | NR2E3 ag-2 | NR1D1 mod conf | others
O=C(COC(=O)c1sc2cc(F)ccc2c1Cl)Nc1ncc(Cl)cc1Cl | -3 | -2 | 10 | -5 | 64* | -3 | 37* | RORg DNA counter=>40
Cc1ccc(S(=O)(=O)N2CCCc3nc(C)c(C)cc32)cc1 | nt | 1 | nt | nt | 13 | nt | nt
CC(C)c1ccc(NC(=O)CSc2nc(-c3ccccc3F)nc3nc[nH]c23)cc1 | 11 | -2 | -1 | -2 | 34* | -1 | 18*
CNC(=O)c1cc(S(=O)(=O)NCc2ccncc2)ccc1OC | 12 | -1 | -14 | 2 | 3 | 0 | nt
COc1ccc(C=CC(=O)c2c(N)n(C)c(=O)n(C)c2=O)cc1 | nt | -1 | nt | nt | -11 | nt | nt
O=[N+]([O-])c1ccccc1/C=C/C=Nn1c(-c2ccc(F)cc2)n[nH]c1=S | nt | nt | nt | nt | 4 | nt | nt
Cc1ccc2cc3cc(C(=O)NCCC(C)C)oc3nc2c1 | -9 | 0 | -8 | 6 | 9 | -1 | nt
Cc1[nH]c2ccccc2c1CC(=O)Nc1ccc(Nc2cccnc2)c(-c2ccc(-c3ccccc3)cc2F)c1 | nt | 2 | nt | nt | 3 | nt | nt
O=C(Nc1ccccc1)Nc1ncc([N+](=O)[O-])s1 | -3 | -2 | 36 | -7 | 23* | nt | 11
CCOC(=O)C1=C(C(=O)OCC)C2N(Cc3ccc(C#N)cc3)c3ccccc3[C@@]23C[C@@H](C(=O)OC)N(S(=O)(=O)c2ccccc2C)C3=N1 (stereo partly specified) | nt | -1 | nt | nt | 4 | nt | nt
Cc1ccc2c([N+](=O)[O-])cccc2n1 | -3 | -1 | 19 | -3 | 0 | 3 | nt
COc1ccccc1N(C)S(=O)(=O)c1ccc(Cl)c(C(=O)OCc2c(C)noc2C)c1 | -5 | 0 | 1 | -3 | 18* | -1 | 17
Cc1c(/C(O)=C2/C(=O)C(=O)N(Cc3cccnc3)C2c2cccs2)cnn1-c1ccccc1 (stereo unspecified) | 2 | 5 | 25 | 2 | 7 | 11 | nt
O=C(O)CCC(=O)Nc1nnc(C(F)(F)F)s1 | 5 | 1 | 4 | 3 | -2 | -2 | nt
CCC(CC)COC(=O)C1=C(C)NC(=O)NC1c1ccc(OC)cc1 (stereo unspecified) | 9 | -2 | -19 | 4 | 21* | 1 | 20*
Cc1ccc2cc(C)c(SCC(=O)Nc3ccc(S(=O)(=O)N4CCCC4)cc3)nc2c1 | -10 | 2 | 7 | -7 | 27* | 0 | 19*
COc1ccc(CNC(=O)c2sc3nc(C)c(Cl)c(C)c3c2N)cc1 | nt | nt | nt | nt | -7 | nt | nt
CCn1c(=O)cc(SCC(=O)NCc2ccco2)c2ccccc21 | 17 | -6 | -63 | 2 | 2 | 1 | nt
CN(C)c1ccc(C#Cc2ccc3cc(CCCO)oc(=O)c3c2)cc1 | 14 | 2 | -71 | 4 | 28* | 1 | 6
O=C(Cn1c(=O)n(CC2CCCO2)c(=O)c2ccccc21)c1ccc(Cl)c(Cl)c1 (stereo unspecified) | -12 | 5 | -30 | 14 | 27* | -3 | 24*
CC(C)(C)c1ccc(SC2=C[C@@]3(O)CC[C@@H](O)[C@@](Sc4ccc(C(C)(C)C)cc4)(C2=O)[C@H]3O)cc1 | -3 | -13 | 31 | -5 | 33* | nt | 21*
COc1ccc(NC(=O)CSc2nc(N)c(C#N)cc2C#N)cc1 | 3 | 2 | 6 | -9 | 61* | 5 | 65* | RORg DNA counter=>40
O=c1c2cc(Br)ccc2[nH]c(=S)n1Cc1ccccc1 | -2 | 2 | -72 | -5 | 39* | -3 | 18*
N#Cc1ccc2nc(-c3ccc(CN4CCC5(CC4)CNc4ccccc45)cc3)c(-c3ccccc3)nc2c1 | nt | -3 | nt | nt | 1 | nt | nt
Cc1ccc(-n2ncc(C#N)c2N)cc1 | -7 | -1 | -5 | 0 | -3 | 7 | nt
SMILES | SKN-1 inh | PG9 Ab binder | NR2E3 ag-1 | MT1-MMP act inh | NR1D1 modulator | NR2E3 ag-2 | NR1D1 mod conf | others
Nc1nc(=O)n([C@@H]2CS[C@@H](CO)O2)cc1F | nt | nt | nt | nt | 0 | nt | nt
CC1=NC2=CC=CC3=NC(C(Cl)(Cl)Cl)=NC(=N1)N23 | nt | -1 | nt | nt | 4 | nt | nt
Cc1ccc(NC(=O)c2sc(Cl)nc2-c2ccccc2)cc1C | 3 | 3 | -18 | 0 | 53* | -1 | 38* | RORg DNA counter=>40
O=C(CSc1nnc2c(n1)[nH]c1ccc(S(=O)(=O)N3CCOCC3)cc12)Nc1ccc(F)c(F)c1 | 8 | -1 | -1 | -3 | 45* | -1 | 14
COC(=O)[C@@]12CCCCN1[C@H](c1ccc(-c3cc(C(C)=O)cs3)cc1)[C@H]1C(=O)N(C)C(=O)[C@H]12 | 7 | 1 | -5 | 2 | 30* | 3 | 22*
Cc1ccccc1-c1cc2nc(NCCc3ccncc3)n(C)c(=O)c2s1 | 15 | 1 | -37 | -5 | -4 | nt | nt
CC(C)CSc1ncccc1-c1nc2ccccc2[nH]1 | nt | nt | nt | nt | 17* | nt | 11*
CSc1nc(N)c(C#N)c(-c2ccc(Cl)cc2)c1C#N | -18 | 2 | -18 | 3 | 60* | 2 | 45* | RORg DNA counter=>40
C=CCSc1nc2ccccc2n1C(=O)/C=C/c1ccc(OC)c(OC)c1 | 11 | 1 | -13 | -22 | 2 | 8 | nt
Cc1cc(=O)oc2cc(NC(=O)c3c(Cl)cnn3C)ccc12 | 13 | 1 | -61 | -2 | 21* | 1 | 5
CCOc1cccc(/C=N\NC(=O)Cc2cccs2)c1O | nt | nt | nt | nt | -2 | nt | nt
Cn1cc(C2=C(c3ccc(Cl)cc3Cl)C(=O)NC2=O)c2ccccc21 | 73 | -2 | 10 | -50 | 36* | 4 | 20*
O=C(O)CSc1c2ccccc2cc2ccccc12 | -12 | -1 | -18 | -1 | 41* | -4 | 38* | RORg DNA counter=>40
COc1ccc(CCNC(=O)c2cccc(S(=O)(=O)N3CCCC3)c2)cc1OC | 3 | 0 | 1 | -1 | -6 | 0 | nt
COc1ccc(-c2cc(-c3ccccc3O)[nH]n2)cc1 | 26 | 1 | -184 | 4 | 6 | 2 | nt
COc1ccc(C(=O)Nc2nc3cc4c(cc3s2)OCO4)c(OC)c1 | 4 | 6 | -138 | 4 | 19* | -60 | 11*
Cc1cc(C)c2nc(SCC(=O)NCC3CCCO3)c(C#N)cc2c1 (stereo unspecified) | 7 | -1 | -6 | -2 | 60* | -2 | 42* | RORg DNA counter=>40
Cc1ccc(C2NC(=O)c3n[nH]c(C(C)C)c32)cc1 (stereo unspecified) | nt | -2 | nt | nt | 1 | nt | nt

Screening data as filed in PubChem.
